Measured values as given in paper PMC2219267 (The Journal of General Physiology, 1996).

Target: T1, band 3 (Homo sapiens, UniProt P02730)
T1 sequence (P02730 1-911): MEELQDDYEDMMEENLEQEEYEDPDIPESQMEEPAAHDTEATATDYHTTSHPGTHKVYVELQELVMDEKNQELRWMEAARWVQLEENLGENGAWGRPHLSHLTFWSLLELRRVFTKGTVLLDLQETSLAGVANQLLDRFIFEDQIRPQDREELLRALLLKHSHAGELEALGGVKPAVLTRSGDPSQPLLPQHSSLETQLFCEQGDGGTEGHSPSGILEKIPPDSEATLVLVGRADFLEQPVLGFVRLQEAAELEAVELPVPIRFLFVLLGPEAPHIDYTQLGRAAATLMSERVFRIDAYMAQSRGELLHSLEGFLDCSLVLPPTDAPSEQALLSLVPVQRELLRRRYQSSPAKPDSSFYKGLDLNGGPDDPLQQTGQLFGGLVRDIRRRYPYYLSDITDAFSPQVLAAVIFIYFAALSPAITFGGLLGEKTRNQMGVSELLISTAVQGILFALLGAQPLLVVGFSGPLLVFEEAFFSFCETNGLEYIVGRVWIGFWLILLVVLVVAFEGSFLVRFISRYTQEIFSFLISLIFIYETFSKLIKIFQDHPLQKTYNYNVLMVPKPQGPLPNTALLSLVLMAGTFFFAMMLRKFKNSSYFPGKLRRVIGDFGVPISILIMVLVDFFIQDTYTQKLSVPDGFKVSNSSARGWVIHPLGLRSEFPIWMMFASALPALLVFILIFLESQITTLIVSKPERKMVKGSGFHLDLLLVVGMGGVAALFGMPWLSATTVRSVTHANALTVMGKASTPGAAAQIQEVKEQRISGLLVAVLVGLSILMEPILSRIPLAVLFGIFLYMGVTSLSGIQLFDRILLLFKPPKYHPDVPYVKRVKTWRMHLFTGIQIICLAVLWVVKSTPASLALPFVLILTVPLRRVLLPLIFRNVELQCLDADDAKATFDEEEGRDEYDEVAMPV
Assay: 125I iodide influx into red blood cells
Format: cell-based
Method in brief: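 Heparinised human blood was washed three times in 150 KH (150 mM KCl, 24 mM sucrose, 20 mM Hepes, pH 7.2 at 0°C), with white cells aspirated, then held at 50% hematocrit. DIDS-treated cells received a 2 mM DIDS stock. Media mixed sucrose, KCl and KI with 5 mM buffer. Above pHo 11, cells were nystatin-loaded to 300 mM Cl-, and CAPS-buffered media were used.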

SMILES: [I-].[K+] [iodide, potassium iodide]
- I- influx as % of Cl- efflux (no citrate, [Clo] 0.28 mM, [Io] 2.2 mM, 0°C): less than 6%
- half-saturation concentration for Io activation of I- influx (pH 10.6, 1.65 mM [Clo]): 26.4 ± 1.8 mM
- I- influx as % of Cl- efflux (pH 11.5, 53 mM [Io], 16.5 mM [Clo]): 16%
- I- influx as % of Cl- efflux (pHo 10.6, 1.65 mM [Clo], up to 15 mM [Io]): less than 10%
